Mdm2 MdmX PPI – inhibitors of human Mdm2-MdmX association, primary screen, cell-based, luminescence, split luciferase, SaOS-2, uHTS; SaOS-2 split-luciferase Mdm2/MdmX complementation; inhibition, % at 8 µM; hit rate 3% among 330,000; AID 485346, 2010;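 active means inhibition of at least 50% at 8 µM in the primary screen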
Target sequence (O15151 whole entry, looked up): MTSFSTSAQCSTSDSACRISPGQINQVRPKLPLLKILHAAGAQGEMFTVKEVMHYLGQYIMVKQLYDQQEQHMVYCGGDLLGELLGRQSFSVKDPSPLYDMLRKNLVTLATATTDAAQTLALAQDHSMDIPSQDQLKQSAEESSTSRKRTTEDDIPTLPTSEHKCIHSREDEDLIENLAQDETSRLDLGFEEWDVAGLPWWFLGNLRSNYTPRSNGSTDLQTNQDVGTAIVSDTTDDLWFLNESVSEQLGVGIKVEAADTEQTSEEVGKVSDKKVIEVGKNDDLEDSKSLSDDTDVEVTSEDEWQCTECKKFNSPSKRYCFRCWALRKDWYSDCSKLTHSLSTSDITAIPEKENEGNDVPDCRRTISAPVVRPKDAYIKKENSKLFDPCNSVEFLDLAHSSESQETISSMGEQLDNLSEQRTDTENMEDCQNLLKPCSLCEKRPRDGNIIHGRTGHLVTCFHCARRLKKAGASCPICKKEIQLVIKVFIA
Target sequence (Q00987 whole entry, looked up): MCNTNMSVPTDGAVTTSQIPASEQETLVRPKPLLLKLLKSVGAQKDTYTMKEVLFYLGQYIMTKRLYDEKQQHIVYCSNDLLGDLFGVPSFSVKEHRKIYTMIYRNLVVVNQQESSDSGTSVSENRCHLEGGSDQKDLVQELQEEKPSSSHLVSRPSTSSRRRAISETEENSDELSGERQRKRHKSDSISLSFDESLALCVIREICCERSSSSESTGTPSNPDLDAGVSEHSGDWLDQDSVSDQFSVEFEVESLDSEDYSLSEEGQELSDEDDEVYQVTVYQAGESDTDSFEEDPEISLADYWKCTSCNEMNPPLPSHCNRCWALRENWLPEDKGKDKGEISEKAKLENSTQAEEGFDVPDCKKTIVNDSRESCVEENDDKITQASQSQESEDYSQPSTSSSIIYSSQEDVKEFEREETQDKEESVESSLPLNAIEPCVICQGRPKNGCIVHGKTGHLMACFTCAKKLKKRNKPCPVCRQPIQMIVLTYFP
Beta apoptosis – inhibitors of cytokine-induced beta cell apoptosis, primary screen, luminescence; INS-1E cytokine-induced death, ATP luminescence, 48 h; percent of positive-control rescue, neutral wells zero; protection from apoptosis, % (test concentration not listed); hit rate 0.8% among 300,000; AID 435005, 2010;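 active means Every replicate reaches about 75%, or at least half do and their mean reaches it too, limit read from the data; inconclusive means At least half of replicates reach the limit but their mean does not; inactive means Under half of replicates reach the limit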;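 further: 0% = cytokine-treated negative control wells and 100% = positive control rescue; higher means more ATP so stronger rescue from cytokine killing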
CSC inhib – cancer stem cell viability inhibitors, primary screen, luminescence | cancer stem cell-like cells viability | inhibition, % at 7.5 µM | hit rate 1.1% among 300,000; in the data active means inhibition above about 75%; inconclusive means no clear call, values can overlap the other calls; tested in HMLE shEcad cells
T cruzi repl – inhibitors of intracellular T. cruzi growth, primary screen, luminescence, NIH3T3 host cells; T. cruzi beta-gal in NIH3T3, 90 h; inhibition, % (concentration not given with the values); hit rate 1.4% among 300,000; AID 1885, 2009;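 active means mean inhibition across valid replicates above about 55%, limit read from the data; inconclusive means mean below that limit but half or more replicates reach it; inactive means mean below it, under half of replicates reach it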;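 further: signal also drops with host cell toxicity which is not excluded here; 0% = plate median of DMSO wells and 100% = zero luminescence signal; higher percent means less beta-gal luminescence so fewer parasites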
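Assay system: NIH/3T3 fibroblasts plus reporter T. cruzi. Amount: NIH/3T3 cells, 5,000 per well. Buffer or medium: DMEM, 2% fetal bovine serum. Doses: compound pinned at 50 nL/well, DMSO. Schedule: ≥90 h infection period, 3 h prior cell attachment. Signal: luminescent β-galactosidase signal after 60 min lysis. Read-out: parasite load inhibition, %.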
XBP1 UPR activ – activators of adaptive XBP1 UPR arm, primary screen, cell-based, CHO-XBP1 luciferase reporter, luminescence, uHTS; IRE1-XBP1 UPR activation; percent of tunicamycin response, DMSO as zero; activation, % at 20 µM; hit rate 0.33% among 330,000; AID 463104, 2010;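 active means versus positive control, 20 µM dose yields 30% or more activation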;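 further: 100% = tunicamycin at 10 µg/mL and 0% = DMSO only wells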
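Material – CHO cell line with stable XBP1 luciferase reporter · Buffer or medium – F12 plus 10% FBS · Compound – single point, 20 µM final compound, 1% DMSO · Schedule – 16-18 h cell attachment at 37 °C, then 6 h compound exposure · Signal – Steady-Glo luminescence read · Benchmarks – high control tunicamycin 10 µg/mL final, low control DMSO vehicle only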
CHOP UPR activ – activators of apoptotic CHOP UPR arm, primary screen, cell-based, CHO-CHOP luciferase reporter, luminescence, uHTS; UPR activation; percent of tunicamycin response over DMSO baseline; activation, % at 10 µM; hit rate 0.34% among 330,000;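 active means at 10 µM dose, activation of 40% or more, normalized to positive control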;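 further: 100% = tunicamycin at 10 µg/mL and 0% = DMSO alone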
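Test system: CHO-CHOP cells, stable luciferase reporter of PERK-eIF2a-CHOP signalling | Quantity: 500 CHO-CHOP cells per well | Buffer or medium: F12 plus 10% serum | Compound dosing: 10 µM single point, 0.5% DMSO | Schedule: 6 h compound treatment, 37 °C | Signal: Luciferase luminescence | Control set: Tunicamycin high control, DMSO low control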
Mdm2 MdmX conf – Mdm2-MdmX complex disruptors, retested hits, confirmation, luminescence, single concentration. shares compounds with Mdm2 MdmX PPI. Mdm2-MdmX binding, luminescent assay. inhibition, % at 8 µM. hit rate 55% among 10,000. AID 489028, 2010; in the data active means inhibition above about 40%
Full FLuc ctr – full-length luciferase signal inhibition, confirmation, counter-screen for Mdm2/MdmX interaction inhibitor project, cell-based, single concentration, SaOS-2; shares compounds with Mdm2 MdmX PPI; SaOS-2 full-length luciferase counterscreen, luminescence; inhibition, % at 8 µM; hit rate 77% among 6,200; AID 504607, 2011;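 active means mean inhibition at 8 µM reaching about 37%, which flags the compound as non-specific, limit read from the data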;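 further: p53-null SaOS-2 cells with luciferase driven by a doxycycline-inducible promoter; compound on cells about two nights before reading with doxycycline added after day one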
Numbers without * were called inactive; ? = inconclusive; . = no result shown. Most compounds without a hit are left out; they make up all but 5% or so of the library.

SMILES | Mdm2 MdmX PPI | Beta apoptosis | CSC inhib | T cruzi repl | XBP1 UPR activ | CHOP UPR activ | Mdm2 MdmX conf | Full FLuc ctr
CCCC1=Nc2cc(C(=O)NCCN3CCOCC3)ccc2Sc2ccccc21 | 4 | 0 | 23 | 18 | -2 | 0 | . | .
CCOc1ccc(S(=O)(=O)/N=C(/Nc2ccc(C)c(S(=O)(=O)N3CCOCC3)c2)c2ccccc2)cc1 | 14 | 0 | 2 | . | -3 | 0 | . | .
O=C(CSc1ncn[nH]1)N1N=C2/C(=C/c3ccccc3)CCCC2C1c1ccccc1 (stereo not drawn) | 53* | -6 | . | 4 | -1 | -3 | 19 | .
Oc1ccccc1C(Nc1nccs1)c1ccc2cccnc2c1O (stereo not drawn) | 64* | 87* | 138* | 63* | 2 | 0 | 78* | 48*
CCC(=O)NC(c1ccc(Cl)cc1Cl)c1ccc2cccnc2c1O (stereo not drawn) | 78* | 104* | 104* | 67* | 3 | 1 | 87* | 20
Cc1nonc1NC(=O)CSc1nc(C23CC4CC(CC(C4)C2)C3)nc2ccccc12 | 52* | 10 | 29 | 30 | -1 | 0 | 23 | .
COc1cc(Nc2ccc(C)cc2)c([N+](=O)[O-])nc1[N+](=O)[O-] | 53* | 50 | ? | 60* | 3 | -1 | 42* | 87*
COc1ccccc1N(C(=O)CCl)c1cn(C(C)=O)c2ccccc12 | 96* | 5 | 17 | 6 | -3 | 35 | 100* | 52*
Cc1cc(N2CCN(C)CC2)nc2ccc(NC(=S)N3CCN(c4ccc(F)cc4)CC3)cc12 | 94* | -3 | ? | 49 | 10 | 7 | 21 | .
Fc1ccccc1N1CCN(c2ncnc3[nH]ncc23)CC1 | 63* | -3 | -2 | 3 | -1 | 0 | 25 | .
CSCCC(NC(=O)COc1ccccc1)C(=O)N1CCN(C(C)=O)CC1 (stereo not drawn) | 16 | -4 | . | -6 | -3 | 4 | . | .
COc1ccc(-c2[nH]ncc2-c2ccc3c(c2)OCCO3)c(O)c1 | 84* | -50 | -11 | 7 | -2 | -3 | 90* | 52*
COc1ccccc1NC(=O)NC1CC(=O)N(c2ccc3c(c2)OCCO3)C1 (stereo not drawn) | 19 | . | -7 | -14 | -2 | -1 | . | .
O=[N+]([O-])c1cccc2c1ccc1ncccc12 | 56* | -7 | -4 | 22 | 4 | 1 | 34 | .
CCNC1=C(Cl)C(=O)c2ccccc2C1=O | 16 | 55 | -7 | -14 | 3 | 0 | . | .
NC(N)=N/N=C/c1cccc([N+](=O)[O-])c1O | 12 | -7 | -16 | 34 | 2 | -2 | . | .
COc1ccc(Cl)cc1NC(=O)CN(C)C(=O)c1sc2ccccc2c1Cl | 54* | 1 | . | . | -4 | -1 | 18 | .
O=[N+]([O-])c1ccc(S(=O)(=O)N2CCN=C2SCc2ccc(F)cc2)cc1 | 10 | -1 | -2 | ? | -6 | 3 | . | .
Cn1c(CSCc2ccc(Cl)cc2)n[nH]c1=S | 11 | . | -6 | 5 | -1 | -1 | . | .
CC(Sc1nnc(-c2ccco2)n1N)C(=O)NCc1ccc2c(c1)OCO2 (stereo not drawn) | -5 | . | . | . | 1 | 0 | . | .
Cn1cccc1/C=N/NC(=O)c1sc2cc(Cl)ccc2c1Cl | 73* | 42 | -3 | -11 | 1 | 4 | 36 | 48*
Cc1ccsc1CNc1ncnc2ccc(-c3c(C)noc3C)cc12 | 94* | -12 | 9 | . | -3 | -2 | 69* | 52*
CC(C)C(=O)NC(NC(=S)Nc1cccc2cccnc12)C(Cl)(Cl)Cl (stereo not drawn) | -1 | -5 | . | -20 | -1 | -1 | . | .
CCOc1ccccc1NC(=O)c1ccc(C(=O)Nc2ccccc2OCC)nc1 | 91* | 1 | -9 | -13 | 8 | 1 | 10 | .
CCCc1nnc(SCC(=O)N2CCCC(C)C2)n1CC1CCCO1 (stereo not drawn) | -1 | -2 | 10 | -23 | -2 | -2 | . | .
SMILES | Mdm2 MdmX PPI | Beta apoptosis | CSC inhib | T cruzi repl | XBP1 UPR activ | CHOP UPR activ | Mdm2 MdmX conf | Full FLuc ctr
CCn1c2ccccc2c2cc(NC(=O)CNCc3ccccc3OC)ccc21 | 57* | 12 | 71 | 3 | 4 | 1 | 56* | 81*
CC(=O)c1ccc(N2CCN(C(=O)CN3C(=O)NC4(CCCCC4)C3=O)CC2)c(F)c1 | -9 | 4 | -6 | . | -3 | 2 | . | .
CC1CC(O)C(C)CN1 (stereo not drawn) | . | . | . | 13 | . | . | . | .
C/C(=N\OC(=O)NC(C)C)c1sc(-c2ccccc2)nc1C | -19 | 5 | -8 | 24 | 4 | 5 | . | .
COc1cc(C(=O)NC2CCCCC2)ccc1OCc1ccc(Cl)cc1Cl | 58* | -1 | 7 | 33 | 2 | 2 | 12 | .
Cc1[nH]c(=O)[nH]c(=O)c1CSc1nnc([C@@H](NC(=O)OC(C)(C)C)C(C)C)o1 | 84* | -1 | 3 | -5 | -1 | -3 | 3 | .
CCOC(=O)C1CCN(C(=O)CN2C(=O)c3cccnc3Oc3ccccc32)CC1 | 1 | -4 | -11 | -9 | 3 | 0 | . | .
CC(NC(=O)CSc1ncccn1)c1ccc(Cl)cc1Cl (stereo not drawn) | -10 | -4 | 11 | -2 | 3 | 0 | . | .
O=C(COC(=O)c1ccccc1C(=O)c1ccc(Cl)c([N+](=O)[O-])c1)NC1CC1 | 100* | -10 | 25 | 63* | -4 | 19 | 96* | 52*
CCOc1cccc(-c2nnc3sc(-c4cc(OC)c(OC)c(OC)c4)nn23)c1 | 61* | 6 | 6 | 22 | -2 | -2 | 15 | .
CN1CCN(C(=O)CCCN2C(=O)/C(=C/c3cccc(Br)c3)SC2=S)CC1 | 63* | . | . | 66* | 4 | 1 | 31 | 29
CSc1ncc(Cl)c(C(=O)Nc2ccc(C)c(C)c2)n1 | 16 | 2 | 6 | -9 | -4 | 2 | . | .
O=C1NC[C@H](c2ccccc2)OC(=O)[C@H](Cc2ccc(F)cc2)C/C=C\C[C@H]1CC(=O)N(CCO)Cc1ccccc1 | 81* | -1 | 36 | . | 0 | 4 | 63* | 47*
